Measurements from ChEMBL document CHEMBL3091329, “Discovery of tetrahydroisoquinoline-based CXCR4 antagonists” (ACS Med Chem Lett, 2013).

How the values were obtained:
[1] = biological target: T1, C-X-C chemokine receptor type 4 (Homo sapiens, UniProt P61073); assay: Antagonist activity at CXCR4 in human Chem-1 cells assessed as inhibition of SDF-1alpha-mediated calcium flux preincubated for 10 mins by FLIPR assay; assay type: functional, cell-based
[2] = Cytotoxicity against human MAGI-CCR5 cells assessed as cell viability after 2 to 6 days by MTS assay
[3] = biological target: T1, C-X-C chemokine receptor type 4; assay: Ratio of IC50 for CXCR4 in human MAGI-CCR5 cells assessed as inhibition of HIV-1 3B entry to IC50 for CXCR4 in human Chem-1 cells assessed as inhibition of SDF-1alpha-mediated calcium flux; assay type: functional, cell-based
Outline: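 Two IC50s taken as a ratio. The first is from blockade of HIV-1 IIIB attachment in CCR5/CXCR4-expressing HeLaCD4-LTR-β-gal (MAGI) cells, with cytotoxicity (TC50) assessed alongside. The second is from inhibition of CXCL12-induced Ca2+ flux/release in Chem-1 cells. Each assay was run in duplicate.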

T1 sequence (P61073 whole entry): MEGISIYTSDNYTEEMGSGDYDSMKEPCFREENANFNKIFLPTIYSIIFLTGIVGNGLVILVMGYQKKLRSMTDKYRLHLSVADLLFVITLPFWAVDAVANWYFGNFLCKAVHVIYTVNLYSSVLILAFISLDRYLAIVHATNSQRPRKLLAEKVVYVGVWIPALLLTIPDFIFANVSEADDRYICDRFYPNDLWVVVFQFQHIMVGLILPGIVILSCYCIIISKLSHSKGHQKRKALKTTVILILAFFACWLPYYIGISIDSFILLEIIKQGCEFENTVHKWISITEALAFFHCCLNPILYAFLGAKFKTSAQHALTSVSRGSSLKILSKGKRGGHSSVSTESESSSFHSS

| Compound | IC50 [1] | Ratio IC50 [3] | CC50 ([2]; MAGI-CCR5 cells) | CC50 ([2]; magi-ccr5) |
| --- | --- | --- | --- | --- |
| NCCCCN(C[C@H]1Cc2ccccc2CN1Cc1ccccn1)[C@H]1CCCc2cccnc21 | 0.056 µM | – | > 10 µM | – |
| NCCCCN(C[C@H]1NCCc2ccccc21)[C@H]1CCCc2cccnc21 | – | – | – | > 30 µM |
| CC(C)NCCCCN(C[C@H]1Cc2ccccc2CN1)[C@H]1CCCc2cccnc21 | 0.007 µM | 2 | > 10 µM | – |
| CN(C)CCCCN(C[C@H]1Cc2ccccc2CN1)[C@H]1CCCc2cccnc21 | 0.008 µM | 2 | > 10 µM | – |
| NCCCCN(C[C@H]1CCc2ccccc2N1)[C@H]1CCCc2cccnc21 | – | – | – | > 30 µM |
| NCCCCN(C[C@@H]1CCc2ccccc2N1)[C@H]1CCCc2cccnc21 | – | – | – | > 30 µM |
| NCCCCN(C[C@H]1Cc2ccccc2CN1CC(=O)N1CCOCC1)[C@H]1CCCc2cccnc21 | 0.57 µM | – | – | > 10 µM |
| NC(=O)NCCCCN(C[C@H]1Cc2ccccc2CN1)[C@H]1CCCc2cccnc21 | 0.003 µM | – | – | > 10 µM |
| NCCCCN(C[C@@H]1NCCc2ccccc21)[C@H]1CCCc2cccnc21 | – | – | – | > 30 µM |
| NCCCCN(C[C@@H]1Cc2ccccc2CN1)[C@H]1CCCc2cccnc21 | – | – | > 10 µM | – |
| CN(C)C(=O)NCCCCN(C[C@H]1Cc2ccccc2CN1)[C@H]1CCCc2cccnc21 | 0.18 µM | – | – | > 10 µM |
| NCCCCN(C[C@H]1Cc2ccccc2CN1Cc1ccncc1)[C@H]1CCCc2cccnc21 | 0.66 µM | – | > 10 µM | – |

Continued by falling IC50 [1], values first:

| IC50 [1] | Ratio IC50 [3] | Compound | CC50 ([2]; MAGI-CCR5 cells) | CC50 ([2]; magi-ccr5) |
| --- | --- | --- | --- | --- |
| 0.49 µM | – | NCCCCN(C[C@H]1Cc2ccccc2CN1Cc1cocn1)[C@H]1CCCc2cccnc21 | – | > 10 µM |
| 0.35 µM | – | NCCCCN(C[C@H]1Cc2ccccc2CN1Cc1cccnc1)[C@H]1CCCc2cccnc21 | > 10 µM | – |
| 0.14 µM | – | CC(C)N1Cc2ccccc2C[C@@H]1CN(CCCCN)[C@H]1CCCc2cccnc21 | > 10 µM | – |
| 0.039 µM | – | CN1Cc2ccccc2C[C@@H]1CN(CCCCN)[C@H]1CCCc2cccnc21 | – | > 10 µM |
| 0.004 µM | – | CC(=O)NCCCCN(C[C@H]1Cc2ccccc2CN1)[C@H]1CCCc2cccnc21 | – | > 10 µM |
